Assay results: ChEMBL document CHEMBL1765024, “Fluorescent cyclin-dependent kinase inhibitors block the proliferation of human breast cancer cells” (Bioorg Med Chem, 2011)
pIC50: −log10 of the molar value. Activity calls are given as the source filed them. The calls are words filed in the database; no cut-off is given here.

Key:
[1] = molecular target: Cyclin-dependent kinase 1/cyclin B1 (Homo sapiens) (UniProt P06493+P14635); conditions: at 0.1 µM
MCF7 [2] = test: Induction of apoptosis in human MCF7 cells assessed as decrease in cell number at 10 uM after 48 hrs using propidium iodide staining by confocal microscopic analysis; format: functional, cell-based
MCF7 [3] = test: Cell cycle arrest in human MCF7 cells assessed as accumulation at G2/M phase at 5 to 10 uM after 16 to 40 hrs using propidium iodide staining by flow cytometry; format: functional, cell-based
In short: (§1)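 Asynchronous cells were treated with 5 or 10 µM compound or DMSO for 24 h (also 16 and 40 h). They were trypsinized, washed in PBS and fixed/permeabilized in 70% ethanol. Staining was with RNase and propidium iodide for 30 min in the dark at room temperature, followed by flow cytometry. Phase percentages are given minus DMSO control; mean of triplicates.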

MDA-MB-231 [4] = test: Cell cycle arrest in human MDA-MB-231 cells assessed as accumulation at G2/M phase at 5 to 10 uM after 24 hrs using propidium iodide staining by flow cytometry; format: functional, cell-based
In short: as §1

[5] = molecular target: CDK3/cyclin E (Homo sapiens) (UniProt P24864+O96020+Q00526); test: Inhibition of human CDK3/cyclin E at 0.1 uM after 40 mins relative to control; format: protein-complex assay
In short: (§2)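 Radiometric screen at 100 nM compound against purified human CDK/cyclin (5–10 mU). Incubation 40 min at room temperature, stopped with phosphoric acid. Read by filtermat scintillation. Activity expressed as % of control, N = 2.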

[6] = molecular target: T1, Cyclin-dependent kinase 5/CDK5 activator 1 (Homo sapiens) (UniProt Q00535+Q15078); conditions: at 0.1 µM
[7] = molecular target: T1, Cyclin-dependent kinase 5/CDK5 activator 1 (Homo sapiens); conditions: at 0.1 µM; remark: listed apart in the source
MDA-MB-231 [8] = test: Induction of apoptosis in human MDA-MB-231 cells assessed as decrease in cell number at 10 uM after 48 hrs using propidium iodide staining by confocal microscopic analysis; format: functional, cell-based
MDA-MB-231 [9] = test: Induction of apoptosis in human MDA-MB-231 cells assessed as aberrant gross morphological changes at 10 uM after 48 hrs using propidium iodide staining by confocal microscopic analysis; format: functional, cell-based
MCF7 [10] = test: Cell cycle arrest in human MCF7 cells assessed as accumulation at G2/M phase at 5 to 10 uM after 24 hrs using propidium iodide staining by flow cytometry; format: functional, cell-based
In short: as §1

MDA-MB-231 [11] = test: Antiproliferative activity against estrogen receptor-deficient human MDA-MB-231 cells after 48 hrs by WST-1 assay; format: functional, cell-based; conditions: MDA-MB-231, 48 h
In short: (§3)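 Cells seeded at 3000/well in DMEM with 10% FBS and left 24 h. Compounds in DMSO were serially diluted in medium (1–100 µM) and added in triplicate. WST-1 was read 48 h after addition: 2–3 h incubation, absorbance at 450 nm with 630 nm reference. IC50 interpolated from log concentration versus fraction surviving; mean (SEM) of triplicate experiments.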

[12] = molecular target: CDK9/cyclin T1 (Homo sapiens) (UniProt O60563+P50750); test: Inhibition of at human CDK9/cyclin T1 at 0.1 uM after 40 mins relative to control; format: protein-complex assay
In short: as §2

MDA-MB-231 [13] = test: Induction of apoptosis in human MDA-MB-231 cells assessed as decrease in caspase 3 protein level at 10 uM after 48 hrs by Western blotting; format: functional, cell-based
MCF7 [14] = test: Induction of apoptosis in human MCF7 cells assessed as late apoptotic cells at 10 uM after 24 hrs using annexinV-propidium iodide staining by flow cytometry (reference value: 13.35%); format: functional
MCF7 [15] = test: Cell cycle arrest in human MCF7 cells assessed as accumulation at sub G1 phase at 5 to 10 uM after 24 hrs using propidium iodide staining by flow cytometry; format: functional, cell-based
In short: as §1

MDA-MB-231 [16] = test: Induction of apoptosis in human MDA-MB-231 cells assessed as decrease in caspase 7 protein level at 10 uM after 48 hrs by Western blotting; format: functional, cell-based
MCF7 [17] = test: Induction of apoptosis in human MCF7 cells assessed as necrotic cells at 10 uM after 24 hrs using annexinV-propidium iodide staining by flow cytometry (reference value: 12.09%); format: functional
MCF7 [18] = test: Antiproliferative activity against human MCF7 cells expressing estrogen receptor after 48 hrs by WST-1 assay; format: functional, cell-based; conditions: MCF7, 48 h
In short: as §3

MDA-MB-231 [19] = test: Induction of apoptosis in human MDA-MB-231 cells assessed as increase in Bax protein level at 10 uM after 48 hrs by Western blotting; format: functional, cell-based
In short: (§4)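 MDA-MB-231 cells were treated with vehicle or 10 µM compound for 48 h (and 72 h). Lysates were cleared and protein measured by BCA. Equal protein was run on 10% SDS–PAGE and transferred to PVDF, blocked in 5% milk overnight, and probed 2 h with anti-Bcl-2, Bax or PARP. HRP secondary was applied for 1 h, with ECL detection.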

MDA-MB-231 [20] = test: Cell cycle arrest in human MDA-MB-231 cells assessed as accumulation at G2/M phase at 5 to 10 uM after 16 to 40 hrs using propidium iodide staining by flow cytometry; format: functional, cell-based
In short: as §1

MDA-MB-231 [21] = test: Cell cycle arrest in human MDA-MB-231 cells assessed as accumulation at sup G1 phase at 5 to 10 uM after 24 hrs using propidium iodide staining by flow cytometry; format: functional, cell-based
In short: as §1

MCF7 [22] = test: Induction of apoptosis in human MCF7 cells assessed as early apoptotic cells at 10 uM after 24 hrs using annexinV-propidium iodide staining by flow cytometry (reference value: 4.24%); format: functional
[23] = molecular target: Cyclin-dependent kinase 7/ cyclin H (Homo sapiens) (UniProt P51946+P50613); test: Inhibition of human CDK7/cyclinH/MAT1 at 0.1 uM after 40 mins relative to control; format: protein-complex assay
In short: as §2

MDA-MB-231 [24] = test: Induction of apoptosis in human MDA-MB-231 cells assessed as induction of PARP cleavage at 10 uM after 48 hrs by Western blotting; format: functional, cell-based
In short: as §4

MCF7 [25] = test: Induction of apoptosis in human MCF7 cells assessed as viable cells at 10 uM after 24 hrs using annexinV-propidium iodide staining by flow cytometry (reference value: 70.32%); format: functional; conditions: MCF7, 24 h, read-out: Activity
MCF7 [26] = test: Induction of apoptosis in human MCF7 cells assessed as aberrant gross morphological changes at 10 uM after 48 hrs using propidium iodide staining by confocal microscopic analysis; format: functional, cell-based
MDA-MB-231 [27] = test: Induction of apoptosis in human MDA-MB-231 cells assessed as decrease in Bcl2 protein level at 10 uM after 48 hrs by Western blotting; format: functional, cell-based
In short: as §4

MDA-MB-231 [28] = test: Antiproliferative activity against estrogen receptor-deficient human MDA-MB-231 cells at 100 uM after 48 hrs by WST-1 assay; format: functional, cell-based
In short: (§5)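 Cells seeded at 3000/well in DMEM with 10% FBS and left 24 h, then given compound from DMSO stock diluted in medium at 100 µM. Survival read by WST-1 48 h after addition: 2–3 h incubation, absorbance at 450 nm with 630 nm reference; triplicate experiments.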

MDA-MB-231 [29] = test: Induction of apoptosis in human MDA-MB-231 cells assessed as reduction of cdc2 phosphorylation at Y15 regulatory site at 10 uM after 24 hrs by Western blot analysis; format: functional, cell-based
In short: (§6)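 MDA-MB-231 cells were treated with 10 µM compound for 1, 3, 6, 12 and 24 h and lysed. Equal protein was resolved by 10% SDS–PAGE and immunoblotted for phospho-cdc2 (T161, Y15), cdc2 and cyclin B, with actin as loading standard and ECL detection.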

MDA-MB-231 [30] = test: Induction of apoptosis in human MDA-MB-231 cells assessed as reduction of cdc2 phosphorylation at T161 catalytic site at 10 uM after 24 hrs by Western blot analysis; format: functional, cell-based
In short: as §6

MCF7 [31] = test: Antiproliferative activity against human MCF7 cells expressing estrogen receptor at 100 uM after 48 hrs by WST-1 assay; format: functional, cell-based
In short: as §5

[32] = Antiproliferative activity against human CL 10.3 cells expressing p-glycoprotein after 72 hrs by WST-1 assay; format: functional, cell-based
In short: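 MCF-7 and its P-glycoprotein-overexpressing MDR subline CL 10.3 were grown in DMEM with 10% heat-inactivated FBS. Compounds in DMSO were serially diluted in medium and given to cells for 72 h. Read-out was WST-1 reduction (450 nm, 630 nm reference). IC50 interpolated from log concentration versus fraction surviving; mean (SEM) of triplicates. Ratio is CL 10.3 IC50 over MCF-7 IC50.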

MDA-MB-231 [33] = test: Cell cycle arrest in human MDA-MB-231 cells assessed as accumulation at G2/M phase treated at 10 uM for 24 hrs measured after drug washout following 48 hrs growth recovery using propidium iodide staining by flow cytometry; format: functional, cell-based
In short: (§7)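 Exponentially growing cells exposed 24 h, then held a further 48 h in compound-free medium. Cells trypsinized, pelleted, PBS-washed, permeabilized in 70% ethanol, stained 30 min in the dark at room temperature with PI plus RNase, and analysed by flow cytometry. Phase percentages given after subtracting untreated control. Mean of triplicate experiments.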

MDA-MB-231 [34] = test: Cell cycle arrest in human MDA-MB-231 cells assessed as accumulation at G2/M phase treated at 5 uM for 24 hrs measured after drug washout following 48 hrs growth recovery using propidium iodide staining by flow cytometry; format: functional, cell-based
In short: as §7

MDA-MB-231 [35] = test: Induction of apoptosis in human MDA-MB-231 cells assessed as decrease in Bcl2 protein level at 40 uM after 48 hrs by Western blotting; format: functional, cell-based
In short: (§8)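 Cells treated with vehicle or compound, then lysed in NP-40/Triton X-100 buffer with protease and phosphatase inhibitors. Lysate protein measured by BCA, and equal protein run on 10% SDS–PAGE and transferred to PVDF. Blocked overnight in 5% milk/TBST, primary antibody 2 h, HRP secondary 1 h, ECL detection.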

MDA-MB-231 [36] = test: Induction of apoptosis in human MDA-MB-231 cells assessed as decrease in caspase 7 protein level at 40 uM after 48 hrs by Western blotting; format: functional, cell-based
In short: as §8

MDA-MB-231 [37] = test: Induction of apoptosis in human MDA-MB-231 cells assessed as decrease in caspase 3 protein level at 40 uM after 48 hrs by Western blotting; format: functional, cell-based
In short: as §8

MDA-MB-231 [38] = test: Induction of apoptosis in human MDA-MB-231 cells assessed as increase in Bax protein level at 40 uM after 48 hrs by Western blotting; format: functional, cell-based
In short: as §8

T1 sequence (Q00535 whole entry): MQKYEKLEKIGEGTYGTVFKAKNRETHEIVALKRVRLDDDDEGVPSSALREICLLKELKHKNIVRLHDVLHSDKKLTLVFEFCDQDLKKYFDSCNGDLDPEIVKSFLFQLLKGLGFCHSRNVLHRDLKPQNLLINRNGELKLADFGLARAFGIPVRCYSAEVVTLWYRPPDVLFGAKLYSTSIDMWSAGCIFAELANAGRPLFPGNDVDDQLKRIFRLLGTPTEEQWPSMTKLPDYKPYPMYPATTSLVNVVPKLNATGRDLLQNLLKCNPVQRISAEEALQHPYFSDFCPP
T1 sequence (Q15078 99-307 partner limits assumed): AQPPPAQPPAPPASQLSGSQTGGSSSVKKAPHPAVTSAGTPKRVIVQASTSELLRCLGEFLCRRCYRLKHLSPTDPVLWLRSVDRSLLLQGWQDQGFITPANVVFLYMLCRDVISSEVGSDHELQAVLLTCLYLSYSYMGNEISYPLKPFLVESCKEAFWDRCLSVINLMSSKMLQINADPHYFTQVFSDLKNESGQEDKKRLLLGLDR
Chain of CDK3/cyclin E (Homo sapiens) (O96020 whole entry, looked up): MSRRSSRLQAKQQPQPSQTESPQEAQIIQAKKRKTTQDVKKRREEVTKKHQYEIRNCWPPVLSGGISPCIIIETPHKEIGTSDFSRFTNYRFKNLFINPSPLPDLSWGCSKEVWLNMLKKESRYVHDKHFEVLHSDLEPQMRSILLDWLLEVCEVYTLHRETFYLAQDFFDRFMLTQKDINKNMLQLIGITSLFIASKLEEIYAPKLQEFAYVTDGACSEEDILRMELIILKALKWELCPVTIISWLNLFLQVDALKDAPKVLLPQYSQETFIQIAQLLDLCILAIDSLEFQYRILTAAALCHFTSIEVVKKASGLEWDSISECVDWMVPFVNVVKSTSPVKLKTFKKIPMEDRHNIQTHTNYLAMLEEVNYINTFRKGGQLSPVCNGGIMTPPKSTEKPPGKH
Chain of CDK3/cyclin E (Homo sapiens) (P24864 whole entry, looked up): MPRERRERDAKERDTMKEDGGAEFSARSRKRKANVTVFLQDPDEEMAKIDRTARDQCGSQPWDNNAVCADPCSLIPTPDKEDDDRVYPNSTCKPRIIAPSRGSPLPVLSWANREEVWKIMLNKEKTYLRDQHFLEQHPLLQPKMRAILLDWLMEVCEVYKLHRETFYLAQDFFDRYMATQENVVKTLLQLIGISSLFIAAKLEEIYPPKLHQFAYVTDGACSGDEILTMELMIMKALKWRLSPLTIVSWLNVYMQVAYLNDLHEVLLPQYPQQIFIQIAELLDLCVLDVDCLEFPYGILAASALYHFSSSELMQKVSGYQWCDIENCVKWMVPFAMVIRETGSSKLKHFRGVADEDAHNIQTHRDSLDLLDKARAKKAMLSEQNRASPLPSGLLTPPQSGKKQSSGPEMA
Chain of CDK3/cyclin E (Homo sapiens) (Q00526 whole entry, looked up): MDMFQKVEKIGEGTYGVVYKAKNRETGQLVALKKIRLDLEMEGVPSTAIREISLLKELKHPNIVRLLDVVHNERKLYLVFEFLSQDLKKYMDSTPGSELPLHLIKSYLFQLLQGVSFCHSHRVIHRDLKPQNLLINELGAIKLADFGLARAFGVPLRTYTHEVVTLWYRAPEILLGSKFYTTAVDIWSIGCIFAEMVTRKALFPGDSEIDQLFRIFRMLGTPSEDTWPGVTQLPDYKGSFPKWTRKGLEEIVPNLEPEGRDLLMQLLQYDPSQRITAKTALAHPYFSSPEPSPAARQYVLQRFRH
Chain of Cyclin-dependent kinase 1/cyclin B1 (Homo sapiens) (P06493 whole entry, looked up): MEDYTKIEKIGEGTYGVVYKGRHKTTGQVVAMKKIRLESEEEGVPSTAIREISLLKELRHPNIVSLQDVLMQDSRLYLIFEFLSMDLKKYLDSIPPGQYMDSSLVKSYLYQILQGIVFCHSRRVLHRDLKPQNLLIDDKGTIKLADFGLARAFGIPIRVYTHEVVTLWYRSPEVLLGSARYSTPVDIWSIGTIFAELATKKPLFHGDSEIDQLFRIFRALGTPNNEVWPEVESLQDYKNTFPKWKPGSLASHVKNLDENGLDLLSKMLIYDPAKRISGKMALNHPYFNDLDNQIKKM
Chain of Cyclin-dependent kinase 1/cyclin B1 (Homo sapiens) (P14635 whole entry, looked up): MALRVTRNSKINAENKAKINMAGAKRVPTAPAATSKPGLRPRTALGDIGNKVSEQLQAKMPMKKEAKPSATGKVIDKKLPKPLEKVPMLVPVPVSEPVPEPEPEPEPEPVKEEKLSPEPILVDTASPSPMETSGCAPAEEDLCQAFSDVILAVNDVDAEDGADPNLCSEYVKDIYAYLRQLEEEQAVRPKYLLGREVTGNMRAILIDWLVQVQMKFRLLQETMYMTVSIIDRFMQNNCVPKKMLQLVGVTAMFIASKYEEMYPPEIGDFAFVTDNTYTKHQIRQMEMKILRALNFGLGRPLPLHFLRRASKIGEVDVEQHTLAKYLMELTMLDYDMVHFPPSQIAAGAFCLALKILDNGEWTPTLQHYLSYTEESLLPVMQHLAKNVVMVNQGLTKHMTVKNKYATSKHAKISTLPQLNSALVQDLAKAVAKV

SMILES	inhibition [1]	inhibition [5]	inhibition [6]	inhibition [7]	pIC50 (MDA-MB-231 [11])	inhibition [12]	Activity (MCF7 [14])	Activity (MCF7 [17])	pIC50 (MCF7 [18])	Activity (MCF7 [22])	inhibition [23]	viability at 10 µM (MCF7 [25])	further results
CC[C@H](CO)Nc1nc(Nc2ccc(C(=O)NCCNS(=O)(=O)c3cccc4c(N(C)C)cccc34)c(Cl)c2)c2ncn(C(C)C)c2n1	16%	40%	67%	76%	5.31	44%	16.74%	22.14%	4.72	8.87%	57%	52.3%	Activity (MCF7 [2]): Active; Activity (MCF7 [3]): Active; Activity (MDA-MB-231 [4]): Active; Activity (MDA-MB-231 [8]): Active; Activity (MDA-MB-231 [9]): Active; Activity (MCF7 [10]): Active; Activity (MDA-MB-231 [13]): Active; Activity (MCF7 [15]): Active; Activity (MDA-MB-231 [16]): Active; Activity (MDA-MB-231 [19]): Active; Activity (MDA-MB-231 [20]): Active; Activity (MDA-MB-231 [21]): Active; Activity (MDA-MB-231 [24]): Active; Activity (MCF7 [26]): Active; Activity (MDA-MB-231 [27]): Active
CC(C)[C@H](CO)Nc1nc(Nc2ccc(C(=O)O)c(Cl)c2)c2ncn(C(C)C)c2n1 [PURVALANOL B]	78%	89%	97%	97%	< 4.00	22%	–	–	< 4.00	–	66%	–	Activity (MDA-MB-231 [28]): inactive; Activity (MDA-MB-231 [29]): inactive; Activity (MDA-MB-231 [30]): inactive; Activity (MCF7 [31]): inactive
CC(=O)O[C@H]1C(=O)[C@@]2(C)[C@H]([C@H](OC(=O)c3ccccc3)[C@]3(O)C[C@H](OC(=O)[C@H](O)[C@@H](NC(=O)c4ccccc4)c4ccccc4)C(C)=C1C3(C)C)[C@]1(OC(C)=O)CO[C@@H]1C[C@@H]2O [PACLITAXEL]	–	–	–	–	–	–	–	–	–	–	–	–	pIC50 [32]: < 4.30
CC[C@H](CO)Nc1nc(NCc2ccccc2)c2ncn(C(C)C)c2n1 [SELICICLIB]	–	–	–	–	4.26	19%	13.2%	6.56%	–	7.13%	26%	73.1%	Activity (MDA-MB-231 [33]): inactive; Activity (MDA-MB-231 [34]): inactive; Activity (MDA-MB-231 [35]): inactive; Activity (MDA-MB-231 [36]): inactive; Activity (MDA-MB-231 [37]): inactive; Activity (MDA-MB-231 [38]): inactive
CN(C)c1cccc2c(S(=O)(=O)NCCN)cccc12 [DANSYL ETHYLENEDIAMINE]	–	–	–	–	< 4.00	–	–	–	< 4.00	–	–	–	–
